# Assays:
# human TLR7 = target: T1, human TLR7 (Homo sapiens, UniProt Q9NYK1); experiment: SEAP reporter assay in HEK-Blue hTLR7 cells; format: cell-based
# T1 sequence (Q9NYK1 27-1049): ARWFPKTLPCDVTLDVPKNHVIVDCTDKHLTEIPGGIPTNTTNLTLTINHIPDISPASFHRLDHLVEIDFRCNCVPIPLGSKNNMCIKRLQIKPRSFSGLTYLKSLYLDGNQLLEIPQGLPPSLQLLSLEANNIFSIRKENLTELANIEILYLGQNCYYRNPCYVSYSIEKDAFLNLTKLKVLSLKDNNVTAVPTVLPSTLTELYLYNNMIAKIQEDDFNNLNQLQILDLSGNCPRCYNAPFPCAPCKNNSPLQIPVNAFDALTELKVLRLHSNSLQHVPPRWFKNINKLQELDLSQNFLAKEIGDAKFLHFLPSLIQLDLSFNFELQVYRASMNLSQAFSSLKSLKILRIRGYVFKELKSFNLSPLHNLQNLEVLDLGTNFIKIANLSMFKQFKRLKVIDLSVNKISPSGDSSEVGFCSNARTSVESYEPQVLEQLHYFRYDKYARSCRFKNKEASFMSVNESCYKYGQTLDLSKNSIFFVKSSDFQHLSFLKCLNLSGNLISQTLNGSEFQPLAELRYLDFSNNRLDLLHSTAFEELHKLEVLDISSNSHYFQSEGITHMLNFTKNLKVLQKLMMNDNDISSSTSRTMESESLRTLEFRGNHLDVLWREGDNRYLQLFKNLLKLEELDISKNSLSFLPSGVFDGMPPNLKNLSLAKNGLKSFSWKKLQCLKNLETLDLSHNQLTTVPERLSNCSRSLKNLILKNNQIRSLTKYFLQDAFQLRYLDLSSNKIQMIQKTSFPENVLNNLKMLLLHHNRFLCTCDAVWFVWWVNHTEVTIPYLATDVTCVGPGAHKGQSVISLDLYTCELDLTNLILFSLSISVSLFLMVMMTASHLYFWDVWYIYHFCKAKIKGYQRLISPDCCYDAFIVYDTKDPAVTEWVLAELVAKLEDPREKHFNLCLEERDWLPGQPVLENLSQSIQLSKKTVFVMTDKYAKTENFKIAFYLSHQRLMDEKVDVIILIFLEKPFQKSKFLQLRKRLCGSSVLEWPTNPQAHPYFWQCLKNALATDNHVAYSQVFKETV
# Summary of the method: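 HEK-Blue hTLR7 cells (stable human TLR7 with SEAP reporter) were plated at 5 × 10^5 cells/mL in DMEM with 10% heat-inactivated FBS. They were treated with R848 and varying test compound concentrations at 37 °C for 20–24 h. Medium was mixed with QUANTI-Blue, incubated at 37 °C for about 30 min, and read at 620 nm. R848-only = 100% activation; untreated = 0%.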
# hTLR8 = target: T2, hTLR8 (Homo sapiens, UniProt Q9NR97); experiment: SEAP reporter assay in HEK-Blue hTLR8 cells; format: cell-based
# T2 sequence (Q9NR97 27-1041): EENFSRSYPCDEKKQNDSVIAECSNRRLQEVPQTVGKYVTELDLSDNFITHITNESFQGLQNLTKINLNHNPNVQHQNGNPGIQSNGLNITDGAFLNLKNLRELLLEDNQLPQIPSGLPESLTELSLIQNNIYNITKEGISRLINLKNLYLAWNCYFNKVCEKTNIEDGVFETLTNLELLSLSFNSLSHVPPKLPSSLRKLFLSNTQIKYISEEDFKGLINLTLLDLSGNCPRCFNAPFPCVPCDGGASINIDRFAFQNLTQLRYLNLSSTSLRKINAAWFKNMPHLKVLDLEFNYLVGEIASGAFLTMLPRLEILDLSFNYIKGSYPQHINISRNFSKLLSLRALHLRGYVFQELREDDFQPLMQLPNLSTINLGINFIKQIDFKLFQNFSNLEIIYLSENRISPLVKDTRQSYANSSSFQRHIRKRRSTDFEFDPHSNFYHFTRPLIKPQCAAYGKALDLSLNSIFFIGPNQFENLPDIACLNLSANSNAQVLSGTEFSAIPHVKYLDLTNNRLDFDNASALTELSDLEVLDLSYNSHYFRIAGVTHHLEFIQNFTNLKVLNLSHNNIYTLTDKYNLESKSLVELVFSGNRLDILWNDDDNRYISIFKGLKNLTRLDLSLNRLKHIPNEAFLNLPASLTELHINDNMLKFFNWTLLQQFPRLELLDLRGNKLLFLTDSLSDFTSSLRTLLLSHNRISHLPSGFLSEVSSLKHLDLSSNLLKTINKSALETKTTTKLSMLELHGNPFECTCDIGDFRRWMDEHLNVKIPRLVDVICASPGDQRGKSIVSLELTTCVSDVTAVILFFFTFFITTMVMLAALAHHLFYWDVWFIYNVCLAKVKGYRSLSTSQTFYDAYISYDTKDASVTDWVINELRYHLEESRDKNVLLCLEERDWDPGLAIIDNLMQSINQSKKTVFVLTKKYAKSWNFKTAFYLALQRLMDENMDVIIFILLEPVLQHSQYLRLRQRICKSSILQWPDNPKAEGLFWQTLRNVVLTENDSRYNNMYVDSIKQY
# MRL/lpr mice = MRL/lpr mice SLE model; format: in vivo, mouse; settings: female MRL/lpr mice, S14 50 mg/kg oral once daily; vs placebo
# Summary of the method: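 Mice were 14-week-old female MRL/lpr, randomized by body weight, n = 12/group, treated 4 weeks. Oral test compound in 10% w/v PEG-400/1,3-propanediol/water (55:20:25): 100 mg/kg twice daily, or a second compound at 50 mg/kg once daily. Controls: hydroxychloroquine 100 mg/kg daily in saline; saline placebo. Weekly: survival, body weight, skin lesions, and fundus-vein plasma for ANA/anti-dsDNA ELISA. Endpoint: spleen weight and H&E kidney histology.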
# [1] = system: IL-8 mRNA (TLR7 downstream); experiment: RT-PCR analysis of IL-8 mRNA in R848 treated HEK-Blue TLR7 cells; format: cell-based, human; settings: 2 μg/mL R848 treated HEK-Blue TLR7 cells
# Summary of the method: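 HEK-Blue TLR7 cells were seeded at 1 × 10^6 cells/well for 24 h, then switched to serum-free medium. They were treated ± R848 with various test compound concentrations for 16 h at 37 °C. IL-8 mRNA was quantified by RT-PCR using the ΔΔCt method, with GAPDH as reference and normalization to untreated cells.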
# [2] = target: T3, TLR7 extracellular domain (Macaca mulatta, UniProt B3Y653, N167Q/N389Q/N488Q/N799Q, form not given); experiment: ITC titration to TLR7 recombinant protein; format: binding, Monkey (Macaca mulatta)
# T3 sequence (B3Y653 27-839 N167Q/N389Q/N488Q/N799Q): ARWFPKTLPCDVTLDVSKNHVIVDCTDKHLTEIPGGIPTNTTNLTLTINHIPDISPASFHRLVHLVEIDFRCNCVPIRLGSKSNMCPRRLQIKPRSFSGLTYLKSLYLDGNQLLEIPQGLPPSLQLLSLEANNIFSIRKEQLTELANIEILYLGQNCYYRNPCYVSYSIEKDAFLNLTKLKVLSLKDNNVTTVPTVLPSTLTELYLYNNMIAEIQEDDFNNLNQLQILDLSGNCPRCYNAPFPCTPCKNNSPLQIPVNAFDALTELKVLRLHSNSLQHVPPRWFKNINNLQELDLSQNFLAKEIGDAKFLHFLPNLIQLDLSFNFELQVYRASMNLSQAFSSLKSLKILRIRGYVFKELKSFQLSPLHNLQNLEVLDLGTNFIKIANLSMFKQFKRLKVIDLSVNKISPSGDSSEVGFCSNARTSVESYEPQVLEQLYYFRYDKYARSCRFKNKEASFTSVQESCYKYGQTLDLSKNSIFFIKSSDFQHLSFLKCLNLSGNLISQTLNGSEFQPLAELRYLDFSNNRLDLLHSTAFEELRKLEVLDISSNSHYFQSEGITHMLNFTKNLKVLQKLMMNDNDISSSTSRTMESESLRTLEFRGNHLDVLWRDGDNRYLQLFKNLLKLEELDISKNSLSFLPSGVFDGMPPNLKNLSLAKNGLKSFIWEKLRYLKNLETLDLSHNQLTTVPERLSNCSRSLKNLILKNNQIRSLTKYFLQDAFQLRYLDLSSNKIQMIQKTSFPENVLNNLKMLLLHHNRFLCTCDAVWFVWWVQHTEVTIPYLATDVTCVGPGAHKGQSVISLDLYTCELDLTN
# Summary of the method: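 Titrations used the same purified rhesus TLR7 ectodomain, at 298 K in citrate/NaOH pH 4.8, 150 mmol/L NaCl. Syringe held 1 mmol/L test compound or loxoribine; cell held TLR7, with or without the other ligand pre-added. Each run was one small injection followed by 18 injections at 180 s intervals. Kd and ΔH obtained by single-site binding model fitting.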
# [3] = 1 mmol/L loxoribine into 50 μmol/L TLR7, absence of TH-407b
IC50 (human TLR7),IC50 (hTLR8),Structure (SMILES),other results
3.06 ± 2.72 µM,0.06 ± 0.01 µM,COc1ccccc1C(=O)N1CCN(c2ccc([N+](=O)[O-])c3ncccc23)CC1 [Compound S10],
0.41 ± 0.33 µM,0.06 ± 0.03 µM,COc1ccc(C(=O)N2CCN(c3ccc([N+](=O)[O-])c4ncccc34)CC2)c(OC)c1 [Compound S11],
2.12 ± 0.58 µM,0.06 ± 0.03 µM,O=C(c1cccs1)N1CCN(c2ccc([N+](=O)[O-])c3ncccc23)CC1 [Compound S12],
0.53 ± 0.11 µM,0.1 ± 0.01 µM,O=C(c1ccco1)N1CCN(c2ccc([N+](=O)[O-])c3ncccc23)CC1 [Compound S13],
0.02 ± 0.01 µM,0.02 ± 0.01 µM,O=[N+]([O-])c1ccc(-c2ccc(O)cc2)c2cccnc12 [Compound S15],
0.66 ± 0.13 µM,1.3 ± 0.03 µM,O=[N+]([O-])c1ccc(-c2ccc(CO)cc2)c2cccnc12 [Compound S16],
,0.82 ± 0.04 µM,COc1ccc(C(=O)N2CCN(c3ccc(N)c4ncccc34)CC2)cc1 [Compound S21],

# The next lines start with the compound.
Structure (SMILES),IC50 (human TLR7),IC50 (hTLR8),other results
Cc1ccc(C(=O)N2CCN(c3ccc([N+](=O)[O-])c4ncccc34)CC2)cc1 [Compound S2],0.86 ± 0.39 µM,0.11 ± 0.04 µM,
COc1ccc(C(=O)N2CCN(c3ccc([N+](=O)[O-])c4ncccc34)CC2)cc1 [Compound S4],0.53 ± 0.09 µM,0.07 ± 0.01 µM,
O=C(c1ccc([N+](=O)[O-])cc1)N1CCN(c2ccc([N+](=O)[O-])c3ncccc23)CC1 [Compound S5],0.64 ± 0.21 µM,0.15 ± 0.04 µM,
O=C(c1ccccc1)N1CCN(c2ccc([N+](=O)[O-])c3ncccc23)CC1 [Compound S6],1.07 ± 0.42 µM,0.1 ± 0.07 µM,
O=C(c1ccc(F)cc1)N1CCN(c2ccc([N+](=O)[O-])c3ncccc23)CC1 [Compound S7],1.15 ± 0.16 µM,0.1 ± 0.05 µM,
O=C(c1ccc(Br)cc1)N1CCN(c2ccc([N+](=O)[O-])c3ncccc23)CC1 [Compound S8],0.97 ± 1.23 µM,0.14 ± 0.17 µM,
COc1cccc(C(=O)N2CCN(c3ccc([N+](=O)[O-])c4ncccc34)CC2)c1 [Compound S9],1.28 ± 1.05 µM,0.08 ± 0.03 µM,
O=C(c1ccncc1)N1CCN(c2ccc([N+](=O)[O-])c3ncccc23)CC1 [Compound S14],3 ± 0.37 µM,0.06 ± 0.01 µM,ANA and anti-ds-DNA antibody levels (MRL/lpr mice): no significant alterations; glomerular diameter (MRL/lpr mice): no significant alterations; skin lesion severity (MRL/lpr mice): no significant alterations; spleen index (MRL/lpr mice): no significant alterations; survival rate (MRL/lpr mice): notably lower than the placebo group
COc1ccc(C(=O)N2CCN(c3ccc([N+](=O)[O-])c4cccnc34)CC2)cc1 [Compound S24],,,IL-8 mRNA level [1]: inactive
C=CCn1c(=O)n([C@@H]2O[C@H](CO)[C@@H](O)[C@H]2O)c2nc(N)[nH]c(=O)c21 [loxoribine],,,"Kd [2, 3]: 4.4 µM; ΔH [2, 3]: -5.828 kcal/mol; heat change upon titration ([2]; loxoribine into TLR7 in the presence of pre-mixed 500 μmol/L TH-407b): completely obliterated"
